Source: ChEMBL document CHEMBL4118021, “Studies of TAK1-centered polypharmacology with novel covalent TAK1 inhibitors” (Bioorg Med Chem, 2017)

Assays:
Type in all cases: cell-based
[1] = target: Ribosomal protein S6 kinase alpha-1 (Homo sapiens) (UniProt Q15418); test: Inhibition of RSK1 domain1 in human SKCO1 cells at 1 uM after 4 hrs using biotin labeled DLKPENILLDEEGHIK probe by mass-spectrometric analysis relative to control; details: pooled result: one value given for 3 cell lines, strains, targets or settings
Ribosomal protein S6 kinase alpha-1 (Homo sapiens), sequence (Q15418 whole entry, the tested form may be a part): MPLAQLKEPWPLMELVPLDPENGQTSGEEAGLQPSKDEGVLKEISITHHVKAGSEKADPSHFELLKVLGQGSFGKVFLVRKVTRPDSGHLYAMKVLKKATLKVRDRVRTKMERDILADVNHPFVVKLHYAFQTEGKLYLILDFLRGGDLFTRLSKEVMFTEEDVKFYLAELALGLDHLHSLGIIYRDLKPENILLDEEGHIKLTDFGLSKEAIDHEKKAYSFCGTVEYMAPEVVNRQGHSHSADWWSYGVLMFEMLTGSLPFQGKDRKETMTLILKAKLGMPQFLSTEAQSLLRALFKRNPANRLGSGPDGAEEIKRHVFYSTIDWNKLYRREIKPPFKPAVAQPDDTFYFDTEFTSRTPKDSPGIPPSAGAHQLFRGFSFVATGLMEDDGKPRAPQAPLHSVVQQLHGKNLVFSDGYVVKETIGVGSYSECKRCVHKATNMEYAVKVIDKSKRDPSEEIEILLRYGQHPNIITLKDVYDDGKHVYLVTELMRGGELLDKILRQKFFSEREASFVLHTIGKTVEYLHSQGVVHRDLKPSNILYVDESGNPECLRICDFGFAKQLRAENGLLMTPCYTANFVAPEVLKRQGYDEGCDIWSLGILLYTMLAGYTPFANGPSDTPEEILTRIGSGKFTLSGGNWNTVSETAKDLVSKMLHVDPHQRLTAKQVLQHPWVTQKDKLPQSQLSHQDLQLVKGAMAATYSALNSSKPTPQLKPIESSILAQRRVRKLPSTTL
Summary of the method: (§1)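 Live SK-CO-1 cells exposed to compound at 1 μM or DMSO for 4 h (KiNativ). Lysates then labeled with lysine-reactive ATP/ADP-biotin probe, and probe-labeled kinase peptides quantified by mass spectrometry. Percent inhibition of probe-dependent recovery calculated relative to DMSO-treated cells.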

[2] = target: Serine/threonine-protein kinase 10 (Homo sapiens) (UniProt O94804); test: Inhibition of LOK in human SKCO1 cells at 1 uM after 4 hrs using biotin labeled DLKAGNVLMTLEGDIR probe by mass-spectrometric analysis relative to control
[3] = target: Glycogen synthase kinase-3 beta (Homo sapiens) (UniProt P49841); test: Inhibition of GSK3B in human SKCO1 cells at 1 uM after 4 hrs using biotin labeled DIKPQNLLLDPDTAVLK probe by mass-spectrometric analysis relative to control
Glycogen synthase kinase-3 beta (Homo sapiens), sequence (P49841 whole entry, looked up): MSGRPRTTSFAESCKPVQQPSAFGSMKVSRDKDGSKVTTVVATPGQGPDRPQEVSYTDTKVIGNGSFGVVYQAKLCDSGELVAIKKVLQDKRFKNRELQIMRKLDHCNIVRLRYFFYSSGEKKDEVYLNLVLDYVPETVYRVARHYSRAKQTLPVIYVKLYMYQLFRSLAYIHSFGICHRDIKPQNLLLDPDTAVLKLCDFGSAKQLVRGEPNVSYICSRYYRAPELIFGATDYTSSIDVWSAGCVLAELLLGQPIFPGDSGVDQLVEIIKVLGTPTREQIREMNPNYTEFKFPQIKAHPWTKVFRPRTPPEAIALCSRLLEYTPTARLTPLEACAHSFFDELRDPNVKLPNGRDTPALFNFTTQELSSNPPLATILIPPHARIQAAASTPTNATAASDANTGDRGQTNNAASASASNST

[4] = target: Serine/threonine-protein kinase Nek4 (Homo sapiens) (UniProt P51957); test: Inhibition of NEK4 in human SKCO1 cells at 1 uM after 4 hrs using biotin labeled DLKTQNVFLTR probe by mass-spectrometric analysis relative to control; summary of the method: as §1
Serine/threonine-protein kinase Nek4 (Homo sapiens), sequence (P51957 whole entry, looked up): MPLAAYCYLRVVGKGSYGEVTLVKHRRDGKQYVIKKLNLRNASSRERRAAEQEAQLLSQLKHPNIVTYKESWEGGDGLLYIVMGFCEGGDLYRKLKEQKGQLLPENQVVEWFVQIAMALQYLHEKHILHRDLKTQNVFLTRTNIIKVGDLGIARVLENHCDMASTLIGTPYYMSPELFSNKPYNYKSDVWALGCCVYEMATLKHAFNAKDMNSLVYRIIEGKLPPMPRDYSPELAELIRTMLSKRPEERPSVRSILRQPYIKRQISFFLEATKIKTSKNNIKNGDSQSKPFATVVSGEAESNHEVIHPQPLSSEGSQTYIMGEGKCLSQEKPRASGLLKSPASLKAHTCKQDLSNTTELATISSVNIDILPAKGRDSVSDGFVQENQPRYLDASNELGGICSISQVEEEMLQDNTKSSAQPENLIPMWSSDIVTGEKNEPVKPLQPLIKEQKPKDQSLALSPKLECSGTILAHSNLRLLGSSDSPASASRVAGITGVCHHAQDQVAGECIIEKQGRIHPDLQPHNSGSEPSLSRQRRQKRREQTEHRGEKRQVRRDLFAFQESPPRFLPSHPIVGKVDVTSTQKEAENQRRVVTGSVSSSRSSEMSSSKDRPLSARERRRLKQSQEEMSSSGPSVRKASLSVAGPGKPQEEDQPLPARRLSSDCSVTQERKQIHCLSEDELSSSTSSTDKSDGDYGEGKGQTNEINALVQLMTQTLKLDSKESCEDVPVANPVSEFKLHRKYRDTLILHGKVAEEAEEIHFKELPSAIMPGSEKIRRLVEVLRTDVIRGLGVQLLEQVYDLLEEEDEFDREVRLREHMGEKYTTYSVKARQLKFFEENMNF

[5] = target: Cyclin-dependent kinase 18 (Homo sapiens) (UniProt Q07002); test: Inhibition of PCTAIRE3 in human SKCO1 cells at 1 uM after 4 hrs using biotin labeled DLKPQNLLINER probe by mass-spectrometric analysis relative to control; summary of the method: as §1
Cyclin-dependent kinase 18 (Homo sapiens), sequence (Q07002 whole entry): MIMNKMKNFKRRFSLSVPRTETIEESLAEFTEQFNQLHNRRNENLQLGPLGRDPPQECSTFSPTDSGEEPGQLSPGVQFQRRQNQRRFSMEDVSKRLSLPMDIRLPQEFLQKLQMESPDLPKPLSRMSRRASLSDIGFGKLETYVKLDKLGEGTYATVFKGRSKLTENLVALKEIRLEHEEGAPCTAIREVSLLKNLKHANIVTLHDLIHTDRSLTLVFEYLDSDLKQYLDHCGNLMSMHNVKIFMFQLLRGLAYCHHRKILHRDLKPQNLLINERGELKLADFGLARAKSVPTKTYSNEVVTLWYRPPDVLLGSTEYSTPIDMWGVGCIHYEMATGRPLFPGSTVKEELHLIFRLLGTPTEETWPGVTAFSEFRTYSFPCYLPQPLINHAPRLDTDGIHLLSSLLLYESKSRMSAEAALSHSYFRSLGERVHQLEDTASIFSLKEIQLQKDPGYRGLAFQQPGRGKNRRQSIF

[6] = target: Mitogen-activated protein kinase kinase kinase kinase 1 (Homo sapiens) (UniProt Q92918); test: Inhibition of HPK1 in human SKCO1 cells at 1 uM after 4 hrs using biotin labeled DIKGANILINDAGEVR probe by mass-spectrometric analysis relative to control
Mitogen-activated protein kinase kinase kinase kinase 1 (Homo sapiens), sequence (Q92918 whole entry, looked up): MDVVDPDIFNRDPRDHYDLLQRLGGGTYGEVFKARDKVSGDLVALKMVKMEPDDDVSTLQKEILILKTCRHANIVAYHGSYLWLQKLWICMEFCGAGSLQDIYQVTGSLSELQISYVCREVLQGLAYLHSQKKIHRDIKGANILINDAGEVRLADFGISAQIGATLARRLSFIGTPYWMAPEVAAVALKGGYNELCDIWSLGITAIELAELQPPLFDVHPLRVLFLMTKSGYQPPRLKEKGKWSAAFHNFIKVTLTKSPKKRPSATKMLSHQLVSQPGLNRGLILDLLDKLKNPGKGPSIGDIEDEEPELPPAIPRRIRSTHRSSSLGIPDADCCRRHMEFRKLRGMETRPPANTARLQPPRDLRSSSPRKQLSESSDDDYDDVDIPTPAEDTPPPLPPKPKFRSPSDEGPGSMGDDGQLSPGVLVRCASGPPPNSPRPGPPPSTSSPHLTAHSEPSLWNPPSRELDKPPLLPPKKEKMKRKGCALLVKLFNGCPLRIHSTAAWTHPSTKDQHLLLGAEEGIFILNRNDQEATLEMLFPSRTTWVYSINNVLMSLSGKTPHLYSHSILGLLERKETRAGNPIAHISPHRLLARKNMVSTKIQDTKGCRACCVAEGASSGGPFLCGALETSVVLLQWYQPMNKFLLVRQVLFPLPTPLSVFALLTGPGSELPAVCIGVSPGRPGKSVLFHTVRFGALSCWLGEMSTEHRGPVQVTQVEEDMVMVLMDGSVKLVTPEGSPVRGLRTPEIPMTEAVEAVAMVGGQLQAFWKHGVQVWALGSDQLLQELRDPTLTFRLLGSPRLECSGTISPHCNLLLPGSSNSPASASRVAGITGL

[7] = target: Serine/threonine-protein kinase PLK1 (Homo sapiens) (UniProt P53350); test: Inhibition of PLK1 in human SKCO1 cells at 1 uM after 4 hrs using biotin labeled CFEISDADTKEVFAGKIVPK probe by mass-spectrometric analysis relative to control; summary of the method: as §1
Serine/threonine-protein kinase PLK1 (Homo sapiens), sequence (P53350 whole entry): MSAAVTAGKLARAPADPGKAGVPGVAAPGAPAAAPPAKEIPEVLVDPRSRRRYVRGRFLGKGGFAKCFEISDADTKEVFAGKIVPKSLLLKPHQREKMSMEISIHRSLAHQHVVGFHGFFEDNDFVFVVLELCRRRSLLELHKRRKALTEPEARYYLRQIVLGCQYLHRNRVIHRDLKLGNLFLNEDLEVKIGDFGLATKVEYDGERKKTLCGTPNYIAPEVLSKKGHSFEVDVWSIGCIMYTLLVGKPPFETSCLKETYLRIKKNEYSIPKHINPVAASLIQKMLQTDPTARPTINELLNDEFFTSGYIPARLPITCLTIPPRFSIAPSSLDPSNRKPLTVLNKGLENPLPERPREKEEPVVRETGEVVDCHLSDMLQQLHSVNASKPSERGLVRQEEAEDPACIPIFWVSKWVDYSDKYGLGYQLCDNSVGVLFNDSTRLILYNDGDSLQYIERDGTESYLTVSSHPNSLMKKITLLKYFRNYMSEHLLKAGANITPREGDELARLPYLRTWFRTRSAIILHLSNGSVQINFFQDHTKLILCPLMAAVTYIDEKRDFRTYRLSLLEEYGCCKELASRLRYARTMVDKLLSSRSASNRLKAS

[8] = target: Tyrosine-protein kinase Lyn (Homo sapiens) (UniProt P07948); test: Inhibition of LYN in human SKCO1 cells at 1 uM after 4 hrs using biotin labeled VAVKTLKPGTMSVQAFLEEANLMK probe by mass-spectrometric analysis relative to control
Tyrosine-protein kinase Lyn (Homo sapiens), sequence (P07948 2-512 limits assumed): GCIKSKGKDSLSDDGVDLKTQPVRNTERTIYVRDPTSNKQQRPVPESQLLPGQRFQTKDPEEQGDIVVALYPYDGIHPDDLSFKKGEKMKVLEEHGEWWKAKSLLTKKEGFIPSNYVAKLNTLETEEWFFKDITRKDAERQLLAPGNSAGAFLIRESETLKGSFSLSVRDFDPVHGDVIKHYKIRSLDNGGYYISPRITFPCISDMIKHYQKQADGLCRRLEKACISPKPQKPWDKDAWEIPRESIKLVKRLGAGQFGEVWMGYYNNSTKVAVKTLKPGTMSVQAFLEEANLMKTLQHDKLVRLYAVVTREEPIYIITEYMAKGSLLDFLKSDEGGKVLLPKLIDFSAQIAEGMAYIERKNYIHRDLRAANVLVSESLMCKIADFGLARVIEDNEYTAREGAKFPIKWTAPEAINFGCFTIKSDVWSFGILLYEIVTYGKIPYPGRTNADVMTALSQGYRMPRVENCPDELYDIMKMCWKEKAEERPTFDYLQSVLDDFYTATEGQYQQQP

[9] = target: T1, Mitogen-activated protein kinase kinase kinase kinase 3 (Homo sapiens) (UniProt Q8IVH8); test: Inhibition of KHS2 in human SKCO1 cells at 1 uM after 4 hrs using biotin labeled NVNTGELAAIKVIK probe by mass-spectrometric analysis relative to control
T1 sequence (whole entry): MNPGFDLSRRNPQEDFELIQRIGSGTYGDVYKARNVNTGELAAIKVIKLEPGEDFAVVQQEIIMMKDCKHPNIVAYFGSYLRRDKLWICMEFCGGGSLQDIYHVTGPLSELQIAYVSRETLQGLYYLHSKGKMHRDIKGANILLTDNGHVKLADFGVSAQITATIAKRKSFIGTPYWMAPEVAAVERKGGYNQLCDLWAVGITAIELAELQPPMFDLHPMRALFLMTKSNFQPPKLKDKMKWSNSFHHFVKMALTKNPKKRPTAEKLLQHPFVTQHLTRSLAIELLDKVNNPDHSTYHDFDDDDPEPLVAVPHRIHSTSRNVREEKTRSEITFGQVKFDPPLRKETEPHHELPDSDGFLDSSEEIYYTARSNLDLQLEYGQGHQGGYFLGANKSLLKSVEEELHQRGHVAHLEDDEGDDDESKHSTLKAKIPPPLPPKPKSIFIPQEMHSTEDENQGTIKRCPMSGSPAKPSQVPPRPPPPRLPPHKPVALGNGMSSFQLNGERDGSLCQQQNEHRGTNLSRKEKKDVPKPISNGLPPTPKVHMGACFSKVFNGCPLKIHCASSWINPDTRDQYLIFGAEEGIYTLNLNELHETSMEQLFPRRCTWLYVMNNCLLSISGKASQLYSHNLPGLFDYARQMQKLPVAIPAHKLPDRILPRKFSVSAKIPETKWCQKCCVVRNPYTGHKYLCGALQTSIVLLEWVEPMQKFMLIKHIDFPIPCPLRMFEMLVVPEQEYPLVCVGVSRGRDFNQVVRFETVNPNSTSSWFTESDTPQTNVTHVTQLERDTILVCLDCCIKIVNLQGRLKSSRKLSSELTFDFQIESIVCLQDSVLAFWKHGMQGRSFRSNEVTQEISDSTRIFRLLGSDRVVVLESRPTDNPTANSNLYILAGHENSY

[10] = target: Cyclin-dependent kinase 1 (Homo sapiens) (UniProt P06493); test: Inhibition of CDC2 in human SKCO1 cells at 1 uM after 4 hrs using biotin labeled DLKPQNLLIDDK probe by mass-spectrometric analysis relative to control
[11] = target: Dual specificity mitogen-activated protein kinase kinase 1 (Homo sapiens) (UniProt Q02750); test: Inhibition of MAP2K1 in human SKCO1 cells at 1 uM after 4 hrs using biotin labeled KLIHLEIKPAIR probe by mass-spectrometric analysis relative to control; details: pooled result: one value given for 2 cell lines, strains, targets or settings
Dual specificity mitogen-activated protein kinase kinase 1 (Homo sapiens), sequence (Q02750 whole entry): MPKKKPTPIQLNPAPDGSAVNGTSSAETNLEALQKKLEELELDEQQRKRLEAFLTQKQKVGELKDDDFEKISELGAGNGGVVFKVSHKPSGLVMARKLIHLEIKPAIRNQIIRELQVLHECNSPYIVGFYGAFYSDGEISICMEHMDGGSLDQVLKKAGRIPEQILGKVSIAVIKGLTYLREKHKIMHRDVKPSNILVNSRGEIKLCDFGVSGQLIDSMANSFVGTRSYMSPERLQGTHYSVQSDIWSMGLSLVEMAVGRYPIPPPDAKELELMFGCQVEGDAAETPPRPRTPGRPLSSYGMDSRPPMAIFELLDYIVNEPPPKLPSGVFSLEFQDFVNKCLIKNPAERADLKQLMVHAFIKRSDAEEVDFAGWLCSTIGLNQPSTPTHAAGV

Compound	inhibition [1] [%]	inhibition [2] [%]	inhibition [3] [%]	inhibition [4] [%]	inhibition [5] [%]	inhibition [6] [%]	inhibition [7] [%]	inhibition [8] [%]	inhibition [9] [%]	inhibition [10] [%]	inhibition [11] [%]
COc1cc(O)c2c(c1)/C=C/C[C@H](O)[C@H](O)C(=O)/C=C\C[C@H](C)OC2=O	65.4	21.4	3	18.9	-6.3	77.3	61.5	-5.1	3.1	46.6	85.3
C=CC(=O)Nc1ccccc1Nc1nc(Nc2ccc(N3CCN(C)CC3)cc2)ncc1Cl	42.5	40.4	-6.6	23.8	-3.2	34.9	54.6	16.5	42.4	47.7	62.7
C=CC(=O)Nc1ccccc1Oc1nc(Nc2cnn(CCOC)c2)ncc1Cl	13	11.6	17	15.1	-5.9	72.6	59.9	2.8	-7.5	33.1	13.9
